Measured values reported in ChEMBL document CHEMBL1208664, “Structure-activity relationship studies of acridones as potential antipsoriatic agents. 1. Synthesis and antiproliferative activity of simple N-unsubstituted 10H-acridin-9-ones against human keratinocyte growth” (Eur J Med Chem, 2010).

Legend:
HaCaT [1] = experiment: Antiproliferative activity against human HaCaT cells after 48 hrs by phase contrast microscopy; type: functional, cell-based
Outline: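 HaCaT keratinocytes were treated for 48 h, then dispersed cells were counted under phase-contrast microscopy. Inhibition = (1 − test/control) × 100, with test mean N=3 against control N=6–8. Significance was by Student's t-test.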

[2] = tested on: Radical scavenging activity; experiment: Antioxidant activity assessed as DPPH free radical scavenging activity after 30 mins; type: functional; conditions: in the assay text read “after 20 mins” for “after 30 mins”
Outline: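 Test compound in EtOH was mixed with an equal volume of DPPH in EtOH. The mix was shaken 30 s, held in the dark at RT for 20 min, shaken again 30 s, and the drop in absorbance at 520 nm was read. Scavenging % = (1 − test/control absorbance) × 100, with test N=3 and control N=8. EC50 came from nonlinear regression. NDGA and α-tocopherol were positive controls.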

HaCaT [3] = experiment: Antiproliferative activity against human HaCaT cells assessed as LDH release at 2 uM after 4 hrs by UV method

Row | Structure (SMILES) | IC50 (HaCaT [1]) | EC50 [2] | Activity (HaCaT [3]) | IC50 [2]
1 | O=c1c2ccccc2[nH]c2cc(O)ccc12 | > 50 µM |  |  | 
2 | COc1ccc(C(N)=O)c2[nH]c3ccccc3c(=O)c12 | 8.8 µM | > 60 µM | 66.5 mU/ml | 
3 | COC(=O)c1ccc(O)c2c(=O)c3ccccc3[nH]c12 | 5.2 µM | > 60 µM | 58.8 mU/ml | 
4 | COC(=O)c1ccc(OC)c2c(=O)c3ccccc3[nH]c12 | 10.8 µM | > 60 µM | 63.7 mU/ml | 
5 | O=C(O)c1ccc(O)c2c(=O)c3ccccc3[nH]c12 | 49.2 µM | > 60 µM |  | 
6 | COc1ccc(C(=O)O)c2[nH]c3ccccc3c(=O)c12 | > 50 µM | > 60 µM |  | 
7 | O=c1c2ccccc2[nH]c2cc(OCc3ccccc3)cc(O)c12 | 47.8 µM |  |  | 
8 | O=c1c2ccccc2[nH]c2cc(OCCc3ccccc3)cc(O)c12 | 21 µM |  |  | 
9 | CC(=O)c1ccc2[nH]c3ccccc3c(=O)c2c1O | 17.1 µM | > 60 µM |  | 
10 | O=C(c1ccccc1)c1ccc2[nH]c3ccccc3c(=O)c2c1O | 1.6 µM | > 60 µM | 88.9 mU/ml | 
11 | CC(=O)Oc1cccc2[nH]c3ccccc3c(=O)c12 | 21.5 µM |  |  | 
12 | O=C(Oc1cccc2[nH]c3ccccc3c(=O)c12)c1ccccc1 | 12.4 µM | > 60 µM |  | 
13 | O=c1c2c(O)cccc2[nH]c2cccc(O)c12 | 39.5 µM | > 60 µM |  | 
14 | COc1cccc2[nH]c3cccc(OC)c3c(=O)c12 | > 50 µM |  |  | 
15 | O=c1c2ccccc2[nH]c2c(O)cccc12 | > 50 µM | 6.8 µM |  | 
16 | COc1ccc2c(=O)c3ccccc3[nH]c2c1 | > 50 µM |  |  | 
17 | COc1cccc2c(=O)c3ccccc3[nH]c12 | > 50 µM | > 60 µM |  | 
18 | O=c1c2ccccc2[nH]c2c(O)ccc(O)c12 | 10 µM | 8.8 µM | 61.2 mU/ml | 
19 | COc1ccc(OC)c2c(=O)c3ccccc3[nH]c12 | > 50 µM | > 60 µM |  | 
20 | COc1ccc(O)c2c(=O)c3ccccc3[nH]c12 | 17.5 µM | > 60 µM |  | 

Row | Structure (SMILES) | IC50 (HaCaT [1]) | EC50 [2] | Activity (HaCaT [3]) | IC50 [2]
21 | O=c1c2ccc(O)cc2[nH]c2cccc(O)c12 | 4.5 µM | > 60 µM | 77.7 mU/ml | 
22 | COc1ccc2c(=O)c3c(OC)cccc3[nH]c2c1 | > 50 µM |  |  | 
23 | O=c1c2cc(O)ccc2[nH]c2cccc(O)c12 | 48.8 µM | 3.9 µM |  | 
24 | COc1ccc2[nH]c3cccc(OC)c3c(=O)c2c1 | > 50 µM |  |  | 
25 | O=c1c2cccc(O)c2[nH]c2cc(O)cc(O)c12 | 8.4 µM | 15 µM | 69.9 mU/ml | 
26 | O=c1c2c(O)cccc2[nH]c2cc(O)cc(O)c12 | 2 µM | > 60 µM | 69.3 mU/ml | 
27 | COc1cc(OC)c2c(=O)c3c(OC)cccc3[nH]c2c1 | 45.3 µM |  |  | 
28 | COc1cccc2[nH]c3cc(O)cc(O)c3c(=O)c12 | 28.3 µM |  |  | 
29 | COc1ccc(O)c2c(=O)c3c(O)cccc3[nH]c12 | > 50 µM | > 60 µM |  | 
30 | COc1ccc(OC)c2c(=O)c3c(OC)cccc3[nH]c12 | > 50 µM | > 60 µM |  | 
31 | Cc1cc(O)c2c(=O)c3ccccc3[nH]c2c1 | > 50 µM |  |  | 
32 | Cc1cc(O)cc2[nH]c3ccccc3c(=O)c12 | 27.3 µM |  |  | 
33 | Cc1ccc2c(=O)c3c(O)cc(O)cc3[nH]c2c1 | > 50 µM |  |  | 
34 | Cc1ccc(O)c2c(=O)c3ccccc3[nH]c12 | 25.7 µM | > 60 µM |  | 
35 | COc1ccc(C)c2[nH]c3ccccc3c(=O)c12 | 46.7 µM | > 60 µM |  | 
36 | O=c1c2ccccc2[nH]c2c(Cl)ccc(O)c12 | 26.3 µM | > 60 µM |  | 
37 | COc1ccc(Cl)c2[nH]c3ccccc3c(=O)c12 | 43.8 µM | > 60 µM |  | 
38 | O=c1c2ccccc2[nH]c2c([N+](=O)[O-])ccc(O)c12 | 47.3 µM | > 60 µM |  | 
39 | COc1ccc([N+](=O)[O-])c2[nH]c3ccccc3c(=O)c12 | > 50 µM | > 60 µM |  | 
40 | Nc1ccc(O)c2c(=O)c3ccccc3[nH]c12 | > 50 µM | 7.6 µM |  | 

Row | Structure (SMILES) | IC50 (HaCaT [1]) | EC50 [2] | Activity (HaCaT [3]) | IC50 [2]
41 | COc1ccc(N)c2[nH]c3ccccc3c(=O)c12 | > 50 µM | 7.7 µM |  | 
42 | N#Cc1ccc(O)c2c(=O)c3ccccc3[nH]c12 | 27.9 µM | > 60 µM |  | 
43 | COc1ccc(C#N)c2[nH]c3ccccc3c(=O)c12 | > 50 µM | > 60 µM |  | 
44 | NC(=O)c1ccc(O)c2c(=O)c3ccccc3[nH]c12 | 4.7 µM | > 60 µM | 68.1 mU/ml | 
45 | Cc1cccc2c(O)c3c(O)cc(O)cc3nc12 | > 50 µM |  |  | 
46 | COc1cc(O)c2c(O)c3cccc(OC)c3nc2c1 | 34.3 µM |  |  | 
47 | O=c1c2ccccc2[nH]c2ccc(O)cc12 | > 50 µM | 2.7 µM |  | 
48 | COc1cc(O)c2c(=O)c3ccccc3[nH]c2c1 | 46.3 µM |  |  | 
49 | COc1cccc2[nH]c3ccccc3c(=O)c12 | > 50 µM | > 60 µM |  | 
50 | COc1cc(OC)c2c(=O)c3ccccc3[nH]c2c1 | > 50 µM |  |  | 
51 | O=c1c2ccccc2[nH]c2cc(O)cc(O)c12 | 19.8 µM | > 60 µM |  | 
52 | COc1ccc2[nH]c3ccccc3c(=O)c2c1 | > 50 µM |  |  | 
53 | O=c1c2ccccc2[nH]c2cccc(O)c12 | > 50 µM | > 60 µM |  | 
54 | Cc1cccc2nc3cc(O)cc(O)c3c(O)c12 | 0.8 µM | > 60 µM | 71.5 mU/ml | 
55 | COc1cccc2c(O)c3c(O)cc(O)cc3nc12 | 21.3 µM |  |  | 
56 | Cc1c(C)c2c(c(C)c1O)CC[C@@](C)(CCC[C@H](C)CCC[C@H](C)CCCC(C)C)O2 [ALPHA-TOCOPHEROL] |  |  |  | 8.2 µM
57 | O=C1c2c(O)cccc2Cc2cccc(O)c21 [ANTHRALIN] |  | 16.7 µM | 122.8 mU/ml | 
58 | CC(Cc1ccc(O)c(O)c1)C(C)Cc1ccc(O)c(O)c1 (stereo not given) [NORDIHYDROGUAIARETIC ACID] |  |  |  | 4.2 µM
